{"data": "Published values from different studies", "sample": "plasma", "note": "Protocols differ between the studies behind these lines."}
{"Structure (SMILES)": "NS(=O)(=O)NCCNc1nonc1C(=NO)Nc1ccc(F)c(Br)c1", "host": "human", "route": "oral", "dose": "100 mg", "notes": "multiple doses, twice daily, steady state, patients", "half-life": "3.3 h"}
{"Structure (SMILES)": "CO[C@H]1CC[C@H](N2C(=O)CNc3ncc(-c4ccc(C(C)(C)O)nc4)nc32)CC1", "host": "human", "route": "oral", "dose": "60 mg", "notes": "patients", "half-life": "5.64 h"}
{"Structure (SMILES)": "COCCOc1cnc2ccn([C@H](C)c3nnc4c(F)cc(-c5cnn(C)c5)cn34)c(=O)c2c1", "host": "human", "route": "oral", "dose": "150 mg", "notes": "multiple doses, once daily, patients", "half-life": "9.9 h"}
{"Structure (SMILES)": "COc1cc(C(=O)NC2CCN(C)CC2)c(F)cc1Nc1ncc(C(F)(F)F)c(Oc2cccc3c2C(=O)N(C)C3)n1", "host": "human", "route": "oral", "dose": "50 mg", "notes": "multiple doses, once daily, patients", "half-life": "21.5 h"}
{"Structure (SMILES)": "CC(C)n1cc(C#N)c2cc(-n3cc(C(=O)O)cn3)ccc21", "host": "male human", "route": "oral", "dose": "600 mg", "notes": "single dose, fasted, healthy volunteers", "half-life": "11.9 h"}
{"Structure (SMILES)": "CO[C@@H]1[C@H](OC(=O)N2CC(CCN3CCOCC3)C2)CC[C@]2(CO2)[C@H]1[C@@]1(C)O[C@@H]1CC=C(C)C", "host": "human", "route": "subcutaneous", "dose": "1.2 mg", "notes": "single dose, healthy volunteers", "half-life": "0.72 h"}
{"Structure (SMILES)": "CC(C)(O)c1ccccc1-c1ccc2[nH]c(/C=C/c3ccc(C(F)(F)F)cc3)nc2c1", "host": "male human", "route": "oral", "dose": "15 mg", "notes": "single dose, fasted, healthy volunteers", "half-life": "59.3 h"}
{"Structure (SMILES)": "C[C@@H](Nc1cc(F)cc(F)c1)c1cc(C(=O)N(C)C)cc2c(=O)cc(N3CCOCC3)oc12", "host": "human", "route": "oral", "dose": "120 mg", "notes": "patients", "half-life": "4.62 h"}
{"Structure (SMILES)": "c1cnc2ccc(Nc3nc(NC4CC4)c4nc[nH]c4n3)cc2c1", "host": "human", "route": "oral", "dose": "800 mg/m²", "notes": "patients", "half-life": "6 h"}
{"Structure (SMILES)": "Cn1cc(-c2ccc(S(=O)(=O)[C@@H]3C[C@@H](C(=O)NC4(C#N)CC4)N(C(=O)C4(C(F)(F)F)CC4)C3)c(C(F)(F)F)c2)cn1", "host": "human", "route": "oral", "dose": "300 mg", "notes": "single dose, fasted, healthy volunteers", "half-life": "16 h"}
{"Structure (SMILES)": "C#C[C@]1(COP(=O)(O)OP(=O)(O)OP(=O)(O)O)O[C@@H](n2cnc3c(N)nc(F)nc32)C[C@@H]1O", "host": "human", "route": "oral", "dose": "30 mg", "notes": "single dose", "half-life": "118 h"}
{"Structure (SMILES)": "O=C(Nc1c(Cl)cncc1Cl)c1ccc(OC(F)F)c(OCC2CC2)c1", "host": "human", "route": "oral", "dose": "0.25 mg", "notes": "single dose", "half-life": "20.9 h"}
{"Structure (SMILES)": "CCNCCCNC/C=C\\CNCCCNCC", "host": "human", "route": "intravenous", "dose": "150 mg", "notes": "patients, infusion", "half-life": "0.2 h"}
{"Structure (SMILES)": "CC(C)(Sc1ccncc1-c1ccc(C#N)c2ccccc12)C(=O)O", "host": "male human", "route": "oral", "dose": "20 mg", "notes": "single dose, fasted, healthy volunteers", "half-life": "10.9 h"}
{"Structure (SMILES)": "COc1ccc([C@@H]2CN(C(=O)[C@@H](O)CO)C[C@@]2(C)[C@@H](C)O)cc1OC1CN(c2ccc(C)cn2)C1", "host": "human", "route": "oral", "dose": "0.1 mg", "notes": "single dose, healthy volunteers", "half-life": "9.74 h"}
